Reference: article PMC3346932 (Molecular Imaging and Biology, 2011)
Like-named read-outs stand apart in the source and are kept apart here. Where a SMILES comes first, the peptide text is derived from it. Bridges are numbered along the chain shown (N, C = ends). Where no end group is shown, it is not given here. The star is where a group is joined. IRDye800CW = CC1(C)C(/C=C/C2=C(Oc3ccc(S(=O)(=O)O)cc3)C(=C/C=C3/N(CCCCS(=O)(=O)O)c4ccc(S(=O)(=O)O)cc4C3(C)C)/CCC2)=[N+](CCCCCC(=O)*)c2ccc(S(=O)(=O)[O-])cc21

What was measured:
[1] = test system: inguinal lymph node of C57BL/6 mice; assay: lymphatic clearance from inguinal lymph node, NIR fluorescence imaging; format: in vivo, mouse; settings: for percent of maximal fluorescence intensity retained over the study period: intradermal, 0–50 min, normalized to maximum
In short: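 C57BL/6 mice were induced with 2–3% isoflurane and kept under <1% for 50 min at 37°. […] A region near the inguinal node was imaged at 200 ms/frame at 0.5, 2.5, 15, 30 and 50 min. Signal was normalized to each agent's maximum node intensity; Student's t test, α = 0.05.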

[2] = HPLC degradation study of ICG in saline; format: physicochemical; settings: 100 μg/mL ICG in saline, by 25 h
[3] = ref [27], cited from earlier work
[4] = reference standard; ref [53]; cited from earlier work
[5] = test system: lymphatic vasculature of C57BL/6 mice; assay: in vivo NIR fluorescence lymphatic imaging; set-up: species or system mouse; settings: intradermal 20 μL of 500 μM ICG or 100 μM cABD-IRDye800
In short: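 Shaved female C57BL/6 mice, 6–7 weeks old, under 2–3% isoflurane on a 37° heating pad (~30 min per animal). Intradermal injection at the tail base, with the injection site taped over. Illumination by a 785 nm laser diode (80 mW) expanded to an ~8 cm area. EMCCD capture through an 830 nm bandpass filter at 200 ms per frame. Mice monitored during and after imaging.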

[6] = water-octanol partition coefficient; format: physicochemical
[7] = fluorescence optical properties; format: physicochemical; settings: 785/830 nm
mouse serum albumin = mouse serum albumin (mouse, UniProt P07724 25-608); assay: SPR

Q: Which “percent of maximum fluorescence remaining at 50 min” value ([1]; intradermal 20 μL of 100 μM, 50 min) does the source give for `CC1(C)C(/C=C/C2=C(Oc3ccc(S(=O)(=O)O)cc3)C(=C/C=C3/N(CCCCS(=O)(=O)O)c4ccc(S(=O)(=O)[O-])cc4C3(C)C)/CCC2)=[N+](CCCCCC(=O)O)c2ccc(S(=O)(=O)O)cc21` [IRDye800] here?
A: Its value is “less than 30%”.

Q: Which ICG peak remaining [2] does the source give for `CC1(C)C(/C=C/C=C/C=C/C=C2\N(CCCCS(=O)(=O)O)c3ccc4ccccc4c3C2(C)C)=[N+](CCCCS(=O)(=O)[O-])c2ccc3ccccc3c21` [ICG, indocyanine green] here?
A: The ICG peak remaining was 30%.

Q: And the degradation peak [2]?
A: Its degradation peak is 70%.

Q: And the half life ([3]; ambient temperature under normal light)?
A: The half life was 14 h.

Q: What about the half life ([3]; aqueous solution, darkness, low temperature (8°C)) of the same molecule?
A: Its half life is “approximately 20 h”.

Q: And the half life ([3]; aqueous solution, exposure to light at 786 nm)?
A: Its half life is 2.3 h.

Q: What about the known lifetime [4] of the same molecule?
A: The known lifetime was 0.56 ns.

Q: And the “percent of maximal fluorescence intensity retained over the study period” value [1]?
A: Its value is “at least 80%”.

Q: And the “adverse events during and after imaging” value [5]?
A: Its value is “none”.

Q: What does the source list for `CC[C@H](C)[C@H](NC(=O)[C@H](CC(C)C)NC(=O)[C@H](CCCNC(=N)N)NC(C)=O)C(=O)N[C@@H](CCC(=O)O)C(=O)N[C@@H](CC(=O)O)C(=O)N[C@H](C(=O)N[C@H]1CSSC[C@@H](C(=O)N[C@@H](CC(C)C)C(=O)N[C@@H](Cc2c[nH]c3ccccc23)C(=O)N[C@@H](CCC(=O)O)C(=O)N[C@@H](CC(=O)O)C(=O)N[C@@H](CC(=O)O)C(=O)N[C@@H](CCCCNC(=O)CCCCCN2C(=CC=C3CCCC(C=CC4=[N+](CCCCS(=O)(=O)O)c5ccc(S(=O)(=O)[O-])cc5C4(C)C)=C3Oc3ccc(S(=O)(=O)O)cc3)C(C)(C)c3cc(S(=O)(=O)O)ccc32)C(N)=O)NC(=O)CNC(=O)[C@H](Cc2c[nH]c3ccccc23)NC(=O)[C@H](CCCNC(=N)N)NC(=O)[C@@H]2CCCN2C(=O)[C@H](CC(C)C)NC1=O)[C@@H](C)CC` [cABD-IRDye800] (Ac-RLIEDICLPRWGCLWEDDK(IRDye800CW)-NH2; disulfide 7-13; N-terminus and C-terminus assumed)?
A: logP [6]: -0.53; lifetime relative to ICG [7]: 1.6 times; percent of maximal fluorescence intensity retained over the study period [1]: at least 80%; adverse events during and after imaging [5]: none

Q: Which Kd (mouse serum albumin) does the source give for RLIEDICLPRWGCLWEDDK (disulfide 7-13; also: Dylight680 conjugated, site not given here) [cABD conjugated to Dylight680] here?
A: Its Kd is 0.032 µM.
